Series [1] is filed under the species Oryctolagus cuniculus. Briefly: Maximum fall in IOP after 50 uL dose of 0.5% concentration in alpha-CT rabbit model. Type of series: functional. The method, boiled down:
(§1)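 Alpha-chymotrypsinized rabbit model of ocular hypertension. Single 50-µL bilateral instillation of a 0.5% (w/v) solution in 0.5% aqueous (hydroxyethyl)cellulose vehicle. Read-out is the fall in IOP.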

For series [2], the system named is Oryctolagus cuniculus. The series can be described thus: Tested in vivo for the IOP (intraocular pressure) recovery after 50 uL dose of 2% concentration in albino rabbits. Type of series: functional, Eye. The method, boiled down:
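Conscious albino rabbits. Aqueous humor production was assessed indirectly by IOP recovery rate. A single bilateral 50-µL instillation of 2% (w/v) in 0.5% aqueous (hydroxyethyl)cellulose vehicle was given. Results are percent change from control, tested by Dunnett's two-tailed test (P<0.05).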

The nature of series [3]: Dissociation constant (pKa) (determined in 30% EtOH/water). In kind it is physicochemical.
Series [4] is described as follows: Solubility (buffer pH 7.4). In kind it is physicochemical. As to conditions: read-out: S. In outline: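 Solubility in 50 mM phosphate buffer, pH 7.4.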
Series [5] in a line: Partition coefficient (pH 7.4). Type of series: ADME. The following applies: octanol/water. The method, boiled down:
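1-Octanol/phosphate buffer partition at pH 7.4 and 0.1 ionic strength. The compound was equilibrated between the phases and the concentration in each phase was measured by UV spectrophotometry.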

Series [6] concerns the target Carbonic anhydrase 2 (Homo sapiens, UniProt P00918). Briefly: Inhibitory activity against human carbonic anhydrase II using pH stat assay. The following applies: read-out: I50. Type of series: functional.
The species named for series [7] is Oryctolagus cuniculus. Briefly: Maximum fall in IOP after 50 microL dose of 0.5% concentration in alpha-CT rabbit model. Type of series: functional. In outline: as §1

The source of these data is ChEMBL document CHEMBL1125912, “Topically active carbonic anhydrase inhibitors. 4. [(Hydroxyalkyl)sulfonyl]benzene and [(hydroxyalkyl)sulfonyl]thiophenesulfonamides” (J Med Chem, 1991).

Converted amounts (≈) assume the structure as drawn.

In general, pKa refers to the negative logarithm of the acid dissociation constant. A high value points to a weaker acid or stronger base. Consider `NS(=O)(=O)c1cc2c(s1)S(=O)(=O)CCC2O` (centres undefined), for which the “Max fall in IOP” value in series [1] is reported as -6.9 mmHg. Further, the Change from control in series [2] is -40%. The same compound showed a pKa in series [3] of 8.2.
Regarding `NS(=O)(=O)c1ccc(S(=O)(=O)CCO)cc1`, in series [4], the solubility was found to be 6600 µg/mL (≈ 24.9 mM). In series [1], the “Max fall in IOP” value is given as -10.8 mmHg. Further, the Change from control in series [2] is on record as -41%. The D in series [5] stood at 0.14. In addition, the pKa in series [3] stood at 9.38. Moreover, the IC50 in series [6] was found to be 24 nM.
As for `CC(=O)OCCCc1ccc(S(N)(=O)=O)cc1`, in series [7], the “Max fall in IOP” value was -4.5 mmHg. The solubility in series [4] worked out at 1600 µg/mL (≈ 6.22 mM). In addition, the Change from control in series [2] was -18%. The D in series [5] stood at 9.6. In series [3], this compound displayed a pKa of 10.2.
Take `CC(=O)OCCCCCc1ccc(S(N)(=O)=O)cc1`: the solubility in series [4] came to 1200 µg/mL (≈ 4.21 mM). Further, the “Max fall in IOP” value in series [1] is -6.4 mmHg. The Change from control in series [2] is -33%. Besides, the D in series [5] was determined as 73. Further, in series [3], the pKa came out at 10.3.
